Results collected from several papers.
Compare with care: the assays were run in different laboratories.
Target: Calcium/calmodulin-dependent protein kinase type II subunit alpha (CAMK2A, Homo sapiens, UniProt Q9UQM7)

The remaining binding of COc1ccc2[nH]c3c4[nH]c5ccc(OC)cc5c4c4c(c3c2c1)C(=O)NC4=O is reported as 70% (binding; 1 µM).
CCCCCCCCCCCO gave an inhibition of -20% (enzyme activity; inhibitor; 10 µM).
For COc1ccc2oc(-c3ccc4nc(N)oc4c3)c/c(=N\c3ccccc3NC(=O)CCN)c2c1, the remaining binding was 93% (binding; 1 µM).
The inhibition of CCCCCCCCCCCCCCCCCCCCCCO is reported as -5% (enzyme activity; inhibitor; 10 µM).
C[C@H]1CC[C@H](n2c3cnccc3c3cnc(Nc4ccc5c(n4)CCN(C(=O)CO)C5)nc32)CC1 has a remaining signal of 33% (cell-free assay; 1 µM).
C=CC(=O)N1CCC([C@@H]2CCNc3c(C(N)=O)c(-c4ccc(Oc5ccccc5)cc4)nn32)CC1 gave an inhibition of 0% (enzyme activity; inhibitor; 1 µM).
With CC(C)S(=O)(=O)c1ccc2nccc(Nc3ccc4sc(C5CCCC5)nc4c3)c2c1 the activity vs control was 104% (enzyme activity; inhibitor; 1 µM).
For CCCCC(=O)Nc1ccc(-c2ccc3ncn(CCC)c(=O)c3c2)cn1, the remaining binding was 100% (binding; competition with immobilised ligand; 0.5 µM).
For C1=C/COCc2cc(ccc2OCCN2CCCC2)Nc2nccc(n2)-c2cccc(c2)COC/1, the remaining binding was 91% (binding; 0.1 µM).
CO[C@@H]1[C@H](N(C)C(=O)c2ccccc2)C[C@H]2O[C@]1(C)n1c3ccccc3c3c4c(c5c6ccccc6n2c5c31)C(=O)NC4 gave an inhibition of 94% (enzyme activity; inhibitor; 1 µM).
